Results from ChEMBL document CHEMBL3098030, “Explorations of substituted urea functionality for the discovery of new activators of the heme-regulated inhibitor kinase” (J Med Chem, 2013).
Active and inactive are the calls of the source. The rule behind the calls is not given here.

Legend:
[1] = target: Eukaryotic translation initiation factor 2-alpha kinase 1 (Homo sapiens) (UniProt Q9BQI3); assay: Activation of HRI in human CRL-2813-pBISA-DL(ATF-4) reporter cells assessed as concentration required to obtain F-luciferase expression/R-luciferase expression ratio 3
Outline: (§1)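 Stably transfected CRL-2813-pBISA-DL(ATF-4) reporter cells treated with compounds in dose-response; firefly and renilla luciferases read by dual glow luciferase kit. Activity = firefly/renilla (F/R) ratio normalized to DMSO-treated wells (set at 1). Triplicate points fitted to logistic sigmoidal model by nonlinear least squares; C3X = concentration giving F/R = 3, Emax = maximal F/R.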

[2] = Cytotoxicity against human CRL2813 cells after 5 days by SRB assay; format: functional, cell-based; settings: CRL2813, 120 h
Outline: (§2)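 CRL-2813 melanoma or NIH/3T3 fibroblasts seeded in 96-well plates, exposed 5 days to 0.5–20 μM compound; fixed in cold 10% TCA, bound sulforhodamine B measured. % growth = 100×(T−T0)/(C−T0). IC50 derived; triplicate, three independent experiments.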

[3] = target: Eukaryotic translation initiation factor 2-alpha kinase 1 (Homo sapiens) (UniProt Q9BQI3); assay: Activation of HRI in human CRL-2813-pBISA-DL(ATF-4) reporter cells assessed as reduction of ternary complex at 30 uM by dual-luciferase reporter gene assay relative to control; outline: as §1
[4] = target: Eukaryotic translation initiation factor 2-alpha kinase 1 (Homo sapiens) (UniProt Q9BQI3); assay: Activation of HRI in human CRL-2813-pBISA-DL(ATF-4) reporter cells assessed as eIF2alpha phosphorylation after 8 to 32 hrs by dual-luciferase reporter gene assay
Outline: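 Reporter CRL-2813-pBISA-DL(ATF-4) cells incubated with compounds for 8, 16 or 32 h. Firefly/renilla luciferase ratio measured by dual luciferase assay and normalized to vehicle-treated cells.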

[5] = target: Eukaryotic translation initiation factor 2-alpha kinase 1 (Homo sapiens) (UniProt Q9BQI3); assay: Activation of HRI in human CRL2813 cells assessed as reduction in cyclin D1 mRNA expression at 7.5 to 15 uM after 6 hrs by RT-PCR analysis; format: cell-based
Outline: (§3)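 CRL-2813 cells incubated with 7.5 or 15 μM compound for 6 h; CHOP and cyclin D1 mRNA measured by real-time PCR. Each run in triplicate, mean of three independent experiments ±S.E.M.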

[6] = target: Eukaryotic translation initiation factor 2-alpha kinase 1 (Homo sapiens) (UniProt Q9BQI3); assay: Activation of HRI in human CRL2813 cells assessed as increase in CHOP mRNA expression at 7.5 to 15 uM after 6 hrs by RT-PCR analysis; format: cell-based; outline: as §3
[7] = target: Eukaryotic translation initiation factor 2-alpha kinase 1 (Homo sapiens) (UniProt Q9BQI3); assay: Activation of HRI in human CRL2813 cells assessed as reduction in cyclin D1 protein expression at 10 uM after 6 hrs by Western blotting analysis; format: cell-based
Outline: (§4)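 CRL-2813 melanoma cells grown in serum-containing medium without antibiotics to 70% confluence, treated 6 h (10 μM for CHOP/cyclin D1), lysed in M-PER on ice 30 min, protein by BCA. Equal protein on SDS-PAGE, probed with anti-pS51-eIF2α rabbit mAb, anti-total eIF2α mouse mAb, anti-CHOP, anti-cyclin D1, anti-actin. Three independent experiments.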

[8] = target: Eukaryotic translation initiation factor 2-alpha kinase 1 (Homo sapiens) (UniProt Q9BQI3); assay: Activation of HRI in human CRL2813 cells assessed as increase in CHOP protein expression at 10 uM after 6 hrs by Western blotting analysis; format: cell-based; outline: as §4
[9] = target: Eukaryotic translation initiation factor 2-alpha kinase 1 (Homo sapiens) (UniProt Q9BQI3); assay: Activation of HRI in human CRL2813 cells assessed as eIF2alpha phosphorylation after 6 hrs by Western blotting analysis; format: cell-based; outline: as §4
[10] = Antiproliferative activity against human CRL2813 cells after 3 days by SRB assay in presence of HRI-targeting siRNA; format: functional, cell-based; settings: CRL2813, 72 h
Outline: (§5)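 CRL-2813 cells transiently transfected (Lipofectamine 2000) with HRI-targeting or non-targeting siRNA, then treated with compound dose range; proliferation by SRB after 3 days. IC50 calculated per siRNA condition; ratio is HRI-siRNA over non-targeting IC50. Triplicate, three independent experiments; mean±S.E.M.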

[11] = Antiproliferative activity against human CRL2813 cells after 3 days by SRB assay in presence of non-targeting siRNA; format: functional, cell-based; settings: CRL2813, 72 h; outline: as §5
[12] = Selectivity ratio of IC50 for mouse NIH/3T3 cells to IC50 for human CRL2813 cells; format: ADME, cell-based; settings: NIH/3T3 cells and CRL2813 cells, read-out: Ratio IC50
NIH3T3 = assay: Cytotoxicity against mouse NIH/3T3 cells after 5 days by SRB assay; format: cell-based; settings: NIH3T3, 120 h; outline: as §2

Eukaryotic translation initiation factor 2-alpha kinase 1 (Homo sapiens), sequence (Q9BQI3 whole entry): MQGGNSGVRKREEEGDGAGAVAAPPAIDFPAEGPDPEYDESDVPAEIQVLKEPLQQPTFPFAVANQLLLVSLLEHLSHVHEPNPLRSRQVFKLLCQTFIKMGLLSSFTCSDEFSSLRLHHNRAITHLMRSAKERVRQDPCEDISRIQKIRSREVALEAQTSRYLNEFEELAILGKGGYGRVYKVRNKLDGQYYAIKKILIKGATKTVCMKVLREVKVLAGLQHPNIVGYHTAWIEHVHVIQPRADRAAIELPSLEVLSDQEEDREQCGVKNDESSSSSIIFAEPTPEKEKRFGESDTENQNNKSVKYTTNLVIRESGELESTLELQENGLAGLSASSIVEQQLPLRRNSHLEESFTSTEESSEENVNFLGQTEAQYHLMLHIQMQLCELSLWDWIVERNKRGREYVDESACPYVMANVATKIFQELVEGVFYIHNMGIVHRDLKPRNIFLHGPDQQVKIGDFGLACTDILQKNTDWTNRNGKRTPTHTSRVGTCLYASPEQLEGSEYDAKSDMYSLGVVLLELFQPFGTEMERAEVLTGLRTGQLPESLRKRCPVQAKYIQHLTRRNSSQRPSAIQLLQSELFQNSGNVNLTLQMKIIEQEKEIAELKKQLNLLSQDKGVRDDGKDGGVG

Structure (SMILES) | Activity [1] [µM] | IC50 [2] [µM] | Ratio [3] | other results
O=C(Nc1cccc(C(F)(F)F)c1)N[C@H]1CCC[C@H](Oc2ccc(C(F)(F)F)cc2)C1 (relative stereo) | 2.7 | 3.8 | 4.52 | 
COc1ccccc1NC(=O)N[C@H]1CC[C@H](Oc2ccc(F)cc2)CC1 |  | > 20 | 1.51 | 
O=C(Nc1cccc(C(F)(F)F)c1)N[C@H]1CC[C@H](Oc2ccc(Cl)cc2)CC1 | 1.6 | 2 | 6.73 | 
O=C(Nc1cccc(C(F)(F)F)c1)N[C@H]1CCCC[C@@H]1Oc1ccc(C(F)(F)F)cc1 (relative stereo) | 1.7 | 3.1 | 5.89 | Activity [4]: Active
O=C(Nc1cccc(C(F)(F)F)c1)NC1CCCCC1 |  | 13.2 | 1.87 | 
COc1cccc(NC(=O)N[C@H]2CC[C@H](Oc3ccc(F)cc3)CC2)c1 | 26 | 14 | 3.81 | 
O=C(Nc1ccccc1Br)N[C@H]1CC[C@H](Oc2ccc(F)cc2)CC1 | 16.4 | 7.7 | 5.23 | 
O=C(Nc1ccccc1OC(F)(F)F)N[C@H]1CC[C@H](Oc2ccc(F)cc2)CC1 |  | > 20 | 1.41 | 
CSc1cccc(NC(=O)N[C@H]2CC[C@H](Oc3ccc(F)cc3)CC2)c1 | 12.2 | 11.1 | 6.67 | 
O=C(Nc1ccccc1C(=O)O)N[C@H]1CC[C@@H](Oc2ccc(F)cc2)CC1 |  | > 20 | 1.2 | 
CSc1ccccc1NC(=O)N[C@H]1CC[C@H](Oc2ccc(F)cc2)CC1 |  | > 20 | 0.92 | 
O=C(Nc1cccc(Br)c1)N[C@H]1CC[C@H](Oc2ccc(F)cc2)CC1 | 5.7 | 6.2 | 9.52 | 
Cc1ccccc1NC(=O)N[C@H]1CC[C@H](Oc2ccc(F)cc2)CC1 |  | > 20 | 0.98 | 
O=C(Nc1ccccc1C(F)(F)F)N[C@H]1CC[C@H](Oc2ccc(F)cc2)CC1 |  | > 20 | 1.56 | Activity [5]: Active; Activity [6]: Active; Activity [7]: Active; Activity [8]: Active; Activity [9]: Active
O=C(Nc1cccc(C(F)(F)F)c1)N[C@H]1CC[C@H](Oc2ccccc2C(F)(F)F)CC1 | 1.2 | 1.4 | 15.7 | 
O=C(Nc1cccc(I)c1)N[C@H]1CC[C@H](Oc2ccc(F)cc2)CC1 | 5.6 | 5.2 | 7.63 | 
COC(=O)c1cccc(NC(=O)N[C@H]2CC[C@H](Oc3ccc(F)cc3)CC2)c1 | 17.1 | 9.2 | 6.83 | 
O=C(Nc1ccc(Br)cc1)N[C@H]1CC[C@H](Oc2ccc(F)cc2)CC1 |  | > 20 | 1.29 | 
Cc1ccc(NC(=O)N[C@H]2CC[C@H](Oc3ccc(F)cc3)CC2)cc1 |  | > 20 | 1.05 | 
O=C(Nc1cccc(C(F)(F)F)c1)N[C@H]1CC[C@H](O)CC1 |  | > 20 | 0.89 | 

Structure (SMILES) | Activity [1] [µM] | IC50 [2] [µM] | Ratio [3] | other results
COC(=O)c1ccccc1NC(=O)N[C@H]1CC[C@@H](Oc2ccc(F)cc2)CC1 | 26.2 | 14.5 | 3.79 | 
O=C(Nc1ccccc1[N+](=O)[O-])N[C@H]1CC[C@H](Oc2ccc(F)cc2)CC1 |  | 3.5 | 2.23 | 
O=C(Nc1ccccc1)N[C@H]1CC[C@H](Oc2ccc(F)cc2)CC1 |  | 20 | 1.65 | 
O=C(Nc1ccc(I)cc1)N[C@H]1CC[C@H](Oc2ccc(F)cc2)CC1 | 6.3 | 10.2 | 3.77 | 
O=C(Nc1cccc(C(F)(F)F)c1)N[C@H]1CC[C@H](Oc2ccc(C(F)(F)F)cc2)CC1 | 0.3 | 0.46 | 25.1 | IC50 [10]: 5 µM; IC50 [11]: 660 nM; selectivity ratio [12]: 7.4; IC50 (NIH3T3): 3.4 µM
CSc1ccc(NC(=O)N[C@H]2CC[C@H](Oc3ccc(F)cc3)CC2)cc1 |  | > 20 | 1.07 | 
COC(=O)c1ccc(NC(=O)N[C@H]2CC[C@H](Oc3ccc(F)cc3)CC2)cc1 | 12.8 | 11.6 | 3.97 | 
O=C(Nc1cccc(F)c1)N[C@H]1CC[C@H](Oc2ccc(F)cc2)CC1 | 13.5 | 8.3 | 6.54 | Activity [5]: Active; Activity [6]: Active; Activity [7]: Active; Activity [8]: Active; Activity [9]: Active
O=C(Nc1cccc(C(F)(F)F)c1)N[C@H]1CC[C@H](OCc2ccc(F)cc2)CC1 | 4.4 | 2.65 | 9.58 | Activity [4]: Active
Cc1cccc(NC(=O)N[C@H]2CC[C@H](Oc3ccc(F)cc3)CC2)c1 | 24.1 | 14.4 | 4.73 | 
O=C(Nc1ccccc1F)N[C@H]1CC[C@H](Oc2ccc(F)cc2)CC1 |  | 17.5 | 2.1 | 
O=C(Nc1ccccc1I)N[C@H]1CC[C@H](Oc2ccc(F)cc2)CC1 | 18.5 | > 20 | 3.25 | 
O=C(Nc1ccc(Cl)cc1)N[C@H]1CC[C@H](Oc2ccc(F)cc2)CC1 |  | > 20 | 1.65 | 
O=C(Nc1cccc(C(=O)O)c1)N[C@H]1CC[C@H](Oc2ccc(F)cc2)CC1 |  | > 20 | 0.88 | 
O=C(Nc1ccc(F)cc1)N[C@H]1CC[C@H](Oc2ccc(F)cc2)CC1 |  | 20 | 0.98 | 
O=C(Nc1ccccc1Cl)N[C@H]1CC[C@H](Oc2ccc(F)cc2)CC1 | 18.5 | 9.1 | 5.37 | 
O=C(Nc1cccc([N+](=O)[O-])c1)N[C@H]1CC[C@H](Oc2ccc(F)cc2)CC1 | 11.4 | 6.7 | 7.47 | 
COc1ccc(NC(=O)N[C@H]2CC[C@H](Oc3ccc(F)cc3)CC2)cc1 |  | > 20 | 0.83 | 
O=C(Nc1ccc(C(=O)O)cc1)N[C@H]1CC[C@H](Oc2ccc(F)cc2)CC1 | 21.2 | 11.6 | 3.49 | 
O=C(Nc1cccc(Cl)c1)N[C@H]1CC[C@H](Oc2ccc(F)cc2)CC1 | 6.4 | 5.9 | 8.76 | 
